The target of series [1] is T1, Disintegrin and metalloproteinase domain-containing protein 17 (Sus scrofa, UniProt O77636). The series is described as follows: Inhibitory activity against porcine Tumor necrosis factor alpha converting enzyme.
Series [2] deals with 72 kDa type IV collagenase (Homo sapiens, UniProt P08253). The series is described as follows: Affinity for Matrix metalloprotease-2 (MMP-2).
The next series deals with T2, Interstitial collagenase (Homo sapiens, UniProt P03956).
T2 sequence (P03956 whole entry): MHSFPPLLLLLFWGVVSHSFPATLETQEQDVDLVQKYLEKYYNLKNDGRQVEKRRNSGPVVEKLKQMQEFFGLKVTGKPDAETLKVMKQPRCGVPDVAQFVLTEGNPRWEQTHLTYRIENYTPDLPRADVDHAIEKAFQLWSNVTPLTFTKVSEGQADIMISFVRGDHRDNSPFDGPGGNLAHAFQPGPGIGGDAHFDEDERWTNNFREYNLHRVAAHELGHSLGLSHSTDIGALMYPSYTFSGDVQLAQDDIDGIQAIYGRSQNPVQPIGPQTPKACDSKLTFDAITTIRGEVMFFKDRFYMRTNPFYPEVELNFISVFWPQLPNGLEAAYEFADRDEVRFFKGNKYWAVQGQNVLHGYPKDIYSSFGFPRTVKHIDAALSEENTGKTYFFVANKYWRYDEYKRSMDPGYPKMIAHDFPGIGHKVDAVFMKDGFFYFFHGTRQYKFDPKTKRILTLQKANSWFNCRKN
The series is described as follows: Affinity towards Matrix metalloprotease-1 (MMP-1).

Series [3] has as its target Matrix metalloproteinase-9 (Homo sapiens, UniProt P14780). The series is described as follows: Affinity towards Matrix metalloprotease-9 (MMP-9).
Series [4] deals with Disintegrin and metalloproteinase domain-containing protein 17 (Homo sapiens, UniProt P78536). The series is described as follows: Inhibition of Tumor necrosis factor alpha secretion in LPS-stimulated human whole blood assay. The class given is functional, tissue-based.
Sequence of Disintegrin and metalloproteinase domain-containing protein 17 (Homo sapiens, UniProt P78536) (P78536 whole entry, the tested form may be a part): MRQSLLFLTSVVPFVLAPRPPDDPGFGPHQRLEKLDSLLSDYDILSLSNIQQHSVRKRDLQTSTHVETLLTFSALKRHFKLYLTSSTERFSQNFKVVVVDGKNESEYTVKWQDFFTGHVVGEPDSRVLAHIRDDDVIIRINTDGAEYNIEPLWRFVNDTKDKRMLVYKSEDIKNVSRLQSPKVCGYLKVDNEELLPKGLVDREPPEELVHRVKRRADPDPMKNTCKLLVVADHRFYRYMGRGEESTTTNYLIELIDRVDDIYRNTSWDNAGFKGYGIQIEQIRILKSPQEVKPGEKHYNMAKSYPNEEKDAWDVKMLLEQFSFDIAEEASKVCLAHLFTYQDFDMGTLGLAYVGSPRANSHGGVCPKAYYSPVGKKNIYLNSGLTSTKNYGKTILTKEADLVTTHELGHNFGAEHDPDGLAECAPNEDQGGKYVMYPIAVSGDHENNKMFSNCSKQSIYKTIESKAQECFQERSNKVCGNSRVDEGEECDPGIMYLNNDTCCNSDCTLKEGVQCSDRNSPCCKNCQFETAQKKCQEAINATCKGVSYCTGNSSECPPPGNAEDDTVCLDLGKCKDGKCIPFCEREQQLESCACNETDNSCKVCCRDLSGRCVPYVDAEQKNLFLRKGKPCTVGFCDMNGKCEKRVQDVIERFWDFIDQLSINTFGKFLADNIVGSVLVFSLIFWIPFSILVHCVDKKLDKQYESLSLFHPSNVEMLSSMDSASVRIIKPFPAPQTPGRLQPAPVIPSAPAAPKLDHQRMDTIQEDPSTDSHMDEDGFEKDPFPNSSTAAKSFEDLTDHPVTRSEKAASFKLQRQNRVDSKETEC
Series [5] has as its system Canis familiaris. The series is described as follows: (§1) The compound was administered intravenously at a dose of 4 mg/Kg for determination area under curve. It is filed as functional, organism-based. As to conditions: Canis lupus familiaris. The essentials: (§2)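 Sprague Dawley rats and Beagle dogs were dosed in cassette fashion, iv at 4 mg/kg or orally at 8 mg/kg. Plasma samples were analysed by LC–MS–MS. The iv arm gave clearance, volume of distribution at steady state, terminal half-life and AUC. The oral arm gave tmax and bioavailability. Two animals were used per dosing group.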

For series [6], the system named is Rattus norvegicus. Described as §1. The class given is functional, organism-based. A digest of the protocol:
as §2

For series [7], the system named is Canis familiaris. The series is described as follows: (§3) The compound was administered orally at a dose of 8 mg/Kg for determination of t max. The class given is functional, organism-based. The settings on record: Canis lupus familiaris. The essentials: as §2
In series [8] the test system is Rattus norvegicus. The series is described as §3. The class given is functional, organism-based. The essentials: as §2
Series [9] concerns Rattus norvegicus. The series is described as follows: (§4) The compound was administered intravenously at a dose of 4 mg/Kg for determination of systemic clearance. It is filed as functional, organism-based. A digest of the protocol: as §2
Series [10] deals with Canis familiaris. The series is described as follows: (§5) The compound was administered intravenously at a dose of 4 mg/Kg for determination of terminal half life. It is filed as functional, organism-based. As to conditions: Canis lupus familiaris. The essentials: (§6)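 Cassette dosing in Sprague Dawley rats and Beagle dogs, given intravenously at 4 mg/kg. Plasma samples were analysed by LC–MS–MS, and terminal half-life was derived from the plasma profile. Two animals per dosing group.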

Series [11] relates to Rattus norvegicus. Described as §5. It is filed as functional, organism-based. The essentials:
as §6

The nature of series [12]: (§7) Bioavailability (dose 8 mg/kg p.o.). The settings on record: dog, in vivo, po. It is filed as ADME, organism-based, Canis lupus familiaris. The essentials:
as §2

Series [13] can be described thus: (§8) The compound was administered intravenously at a dose of 4 mg/Kg for determination of volume of distribution at steady state. The settings on record: rat, in vivo, iv, read-out: Vss. The class given is ADME, organism-based. A digest of the protocol:
as §2

Series [14] is described as follows: as §4. It is filed as ADME, organism-based, Canis lupus familiaris. As to conditions: dog, in vivo, iv. A digest of the protocol: as §2
The target of another series is Stromelysin-1 (Homo sapiens, UniProt P08254). The series is described as follows: Affinity for Matrix metalloprotease-3 (MMP-3).
Sequence of Stromelysin-1 (P08254 whole entry): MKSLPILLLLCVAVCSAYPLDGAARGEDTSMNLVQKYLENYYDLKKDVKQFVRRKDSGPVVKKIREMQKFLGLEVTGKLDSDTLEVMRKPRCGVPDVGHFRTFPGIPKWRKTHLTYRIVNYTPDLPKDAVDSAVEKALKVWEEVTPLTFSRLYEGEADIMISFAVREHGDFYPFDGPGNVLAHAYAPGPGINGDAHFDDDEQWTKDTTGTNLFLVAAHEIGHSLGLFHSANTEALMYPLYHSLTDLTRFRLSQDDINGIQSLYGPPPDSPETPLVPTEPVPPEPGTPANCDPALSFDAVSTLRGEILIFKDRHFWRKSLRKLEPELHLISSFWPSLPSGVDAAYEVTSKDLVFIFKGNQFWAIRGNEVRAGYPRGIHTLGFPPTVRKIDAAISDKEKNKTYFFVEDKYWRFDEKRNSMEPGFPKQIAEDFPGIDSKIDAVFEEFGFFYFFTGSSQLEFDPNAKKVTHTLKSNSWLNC
For the next series, the target named is T3, Matrilysin (Homo sapiens, UniProt P09237).
T3 sequence (P09237 whole entry): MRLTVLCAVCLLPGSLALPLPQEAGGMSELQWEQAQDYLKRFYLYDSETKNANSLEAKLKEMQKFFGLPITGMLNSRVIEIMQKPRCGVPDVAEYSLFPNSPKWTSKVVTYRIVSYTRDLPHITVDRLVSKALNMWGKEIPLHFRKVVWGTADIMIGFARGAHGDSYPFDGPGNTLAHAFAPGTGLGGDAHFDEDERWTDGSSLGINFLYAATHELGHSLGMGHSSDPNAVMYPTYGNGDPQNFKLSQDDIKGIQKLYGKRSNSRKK
The series is described as follows: Affinity for Matrix metalloprotease-7 (MMP-7).

The nature of series [15]: as §7. The class given is ADME, organism-based. As to conditions: rat, in vivo, po. The essentials: as §2
Series [16] has as its target Matrix metalloproteinase-15 (Homo sapiens, UniProt P51511). The series is described as follows: Affinity for Matrix metalloprotease-15 (MMP-15).
For series [17], the target named is Matrix metalloproteinase-16 (Homo sapiens, UniProt P51512). The series is described as follows: Affinity for Matrix metalloprotease-16 (MMP-16).
The target of a further series is Neutrophil collagenase (Homo sapiens, UniProt P22894). The series is described as follows: Affinity for Matrix metalloprotease-8 (MMP-8).
Sequence of Neutrophil collagenase (P22894 whole entry, the tested form may be a part): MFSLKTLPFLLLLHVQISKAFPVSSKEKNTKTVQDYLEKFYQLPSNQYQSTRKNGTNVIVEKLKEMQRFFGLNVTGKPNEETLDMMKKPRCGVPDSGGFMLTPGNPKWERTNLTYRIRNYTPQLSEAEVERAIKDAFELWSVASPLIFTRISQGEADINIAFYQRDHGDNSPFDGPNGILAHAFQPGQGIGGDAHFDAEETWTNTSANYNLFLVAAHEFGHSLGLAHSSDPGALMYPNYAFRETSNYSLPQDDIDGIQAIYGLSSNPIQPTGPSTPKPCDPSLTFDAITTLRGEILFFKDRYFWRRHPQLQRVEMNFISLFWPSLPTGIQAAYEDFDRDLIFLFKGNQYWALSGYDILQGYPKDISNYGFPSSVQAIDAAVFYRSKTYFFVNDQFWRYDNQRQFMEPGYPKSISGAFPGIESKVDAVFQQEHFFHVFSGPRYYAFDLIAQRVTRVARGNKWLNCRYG
Series [18] addresses T1, Disintegrin and metalloproteinase domain-containing protein 17. The series is described as follows: Affinity for Tumor necrosis factor alpha converting enzyme (TACE).
A short description of series [19]: as §8. It is filed as ADME, organism-based, Canis lupus familiaris. As to conditions: dog, in vivo, iv, read-out: Vss. The essentials: as §2
Series [20] has as its target Matrix metalloproteinase-14 (Homo sapiens, UniProt P50281). The series is described as follows: Affinity for Matrix metalloprotease-14 (MMP-14).
A further series has as its target Collagenase 3 (Homo sapiens, UniProt P45452). The series is described as follows: Affinity for Matrix metalloprotease-13 (MMP-13).

The text below walks through data of ChEMBL document CHEMBL1135609, “Discovery of gamma-lactam hydroxamic acids as selective inhibitors of tumor necrosis factor alpha converting enzyme: design, synthesis, and structure-activity relationships” (J Med Chem, 2002).

SMILES strings stand for the structures.

Sequence of Matrix metalloproteinase-9 (P14780 whole entry, the tested form may be a part): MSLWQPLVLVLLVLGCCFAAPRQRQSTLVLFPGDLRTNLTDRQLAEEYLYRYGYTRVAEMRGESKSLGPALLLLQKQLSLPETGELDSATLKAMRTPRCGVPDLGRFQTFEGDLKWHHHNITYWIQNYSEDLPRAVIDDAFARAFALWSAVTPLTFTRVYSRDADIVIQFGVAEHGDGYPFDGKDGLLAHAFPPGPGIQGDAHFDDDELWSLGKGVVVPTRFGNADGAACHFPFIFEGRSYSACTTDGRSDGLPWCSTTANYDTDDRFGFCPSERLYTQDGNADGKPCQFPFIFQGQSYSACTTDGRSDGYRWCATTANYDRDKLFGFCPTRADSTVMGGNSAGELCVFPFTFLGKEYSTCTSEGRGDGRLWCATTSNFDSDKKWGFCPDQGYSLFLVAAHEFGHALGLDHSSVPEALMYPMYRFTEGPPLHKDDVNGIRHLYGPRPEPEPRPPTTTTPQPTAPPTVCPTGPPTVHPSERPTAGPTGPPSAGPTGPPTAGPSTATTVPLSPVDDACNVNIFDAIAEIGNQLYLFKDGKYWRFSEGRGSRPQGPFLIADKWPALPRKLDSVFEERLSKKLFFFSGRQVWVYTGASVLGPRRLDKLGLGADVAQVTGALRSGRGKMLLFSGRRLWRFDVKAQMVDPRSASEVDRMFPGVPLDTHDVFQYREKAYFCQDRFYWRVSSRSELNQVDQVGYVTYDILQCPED
T1 sequence (O77636 whole entry, the tested form may be a part): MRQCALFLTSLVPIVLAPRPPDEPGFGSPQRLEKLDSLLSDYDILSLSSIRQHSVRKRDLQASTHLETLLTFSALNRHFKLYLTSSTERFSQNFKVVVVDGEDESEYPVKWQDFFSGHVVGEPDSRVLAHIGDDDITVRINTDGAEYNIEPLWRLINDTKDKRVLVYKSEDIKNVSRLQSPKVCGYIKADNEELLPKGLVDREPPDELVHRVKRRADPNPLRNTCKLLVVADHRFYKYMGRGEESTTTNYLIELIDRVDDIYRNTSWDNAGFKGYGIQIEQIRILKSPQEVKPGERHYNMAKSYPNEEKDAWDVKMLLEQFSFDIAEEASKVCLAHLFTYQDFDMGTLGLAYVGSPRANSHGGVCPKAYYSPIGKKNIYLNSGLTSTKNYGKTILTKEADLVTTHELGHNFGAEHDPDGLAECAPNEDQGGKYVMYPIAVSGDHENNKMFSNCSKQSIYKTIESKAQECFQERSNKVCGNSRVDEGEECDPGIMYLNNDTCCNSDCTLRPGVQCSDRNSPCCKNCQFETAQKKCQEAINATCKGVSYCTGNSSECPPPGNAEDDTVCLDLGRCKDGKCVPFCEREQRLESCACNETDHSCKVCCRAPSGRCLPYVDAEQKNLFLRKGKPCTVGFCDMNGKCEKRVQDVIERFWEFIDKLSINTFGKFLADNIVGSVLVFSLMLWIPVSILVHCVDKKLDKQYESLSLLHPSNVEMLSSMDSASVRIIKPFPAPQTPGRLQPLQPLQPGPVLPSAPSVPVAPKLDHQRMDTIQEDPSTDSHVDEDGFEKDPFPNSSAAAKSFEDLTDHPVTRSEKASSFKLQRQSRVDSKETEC
Sequence of 72 kDa type IV collagenase (P08253 whole entry): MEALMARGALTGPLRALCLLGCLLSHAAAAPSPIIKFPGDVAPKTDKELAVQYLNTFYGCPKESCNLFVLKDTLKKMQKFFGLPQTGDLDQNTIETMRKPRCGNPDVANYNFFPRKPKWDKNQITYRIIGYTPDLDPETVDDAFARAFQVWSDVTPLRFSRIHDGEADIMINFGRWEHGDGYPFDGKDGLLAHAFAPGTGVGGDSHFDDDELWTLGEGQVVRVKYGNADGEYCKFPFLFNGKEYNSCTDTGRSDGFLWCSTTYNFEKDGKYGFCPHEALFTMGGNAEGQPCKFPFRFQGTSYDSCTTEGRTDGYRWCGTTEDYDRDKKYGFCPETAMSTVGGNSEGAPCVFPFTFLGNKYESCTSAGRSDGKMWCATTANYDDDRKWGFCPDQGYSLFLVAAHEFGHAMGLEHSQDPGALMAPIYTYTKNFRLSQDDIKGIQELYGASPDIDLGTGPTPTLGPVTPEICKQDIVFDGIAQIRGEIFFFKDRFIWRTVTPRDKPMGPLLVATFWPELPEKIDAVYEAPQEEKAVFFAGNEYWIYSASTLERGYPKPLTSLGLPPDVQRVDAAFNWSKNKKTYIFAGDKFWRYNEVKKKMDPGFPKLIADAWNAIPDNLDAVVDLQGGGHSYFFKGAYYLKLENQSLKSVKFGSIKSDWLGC
Sequence of Matrix metalloproteinase-15 (P51511 whole entry): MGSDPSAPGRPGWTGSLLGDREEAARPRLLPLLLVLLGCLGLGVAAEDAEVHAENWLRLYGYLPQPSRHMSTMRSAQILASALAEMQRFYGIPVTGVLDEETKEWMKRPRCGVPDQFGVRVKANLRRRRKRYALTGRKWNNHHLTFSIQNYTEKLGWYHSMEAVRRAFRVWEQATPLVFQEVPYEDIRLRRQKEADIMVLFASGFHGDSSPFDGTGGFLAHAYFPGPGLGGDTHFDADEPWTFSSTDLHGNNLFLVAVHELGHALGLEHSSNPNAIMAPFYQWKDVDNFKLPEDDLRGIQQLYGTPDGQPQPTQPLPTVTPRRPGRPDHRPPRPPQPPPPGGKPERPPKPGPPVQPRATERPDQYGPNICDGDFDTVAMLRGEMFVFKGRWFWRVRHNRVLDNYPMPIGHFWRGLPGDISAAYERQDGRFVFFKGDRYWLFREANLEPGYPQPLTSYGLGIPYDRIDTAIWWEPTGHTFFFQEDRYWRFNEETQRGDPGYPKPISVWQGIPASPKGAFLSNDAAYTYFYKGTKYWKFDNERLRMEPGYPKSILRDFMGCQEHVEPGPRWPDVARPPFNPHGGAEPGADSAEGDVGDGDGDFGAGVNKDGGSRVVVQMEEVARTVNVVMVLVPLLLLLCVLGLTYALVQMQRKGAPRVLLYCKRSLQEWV

By IC50 is commonly meant the concentration needed to halve the response being measured. One may read the Ki as the equilibrium dissociation constant of an inhibitor or competing ligand from its target. Higher therefore signals weaker binding. As to `Cc1cc(C)cc(COc2ccc([C@]3(C)CCN([C@H](C)C(=O)NO)C3=O)cc2)c1`, the IC50 in series [1] was found to be 4 nM. Further, the Ki in [2] is 5810 nM; at Interstitial collagenase it was 4750 nM; in series [3], 1630 nM.
For `C[C@H](C(=O)NO)N1CC[C@@](C)(c2ccc(-c3ccccc3)cc2)C1=O`, in that order: 13000 nM, 82 nM, 2290 nM and 35 nM.
In the case of `Cc1cncc(C)c1COc1ccc([C@]2(C)CCN([C@H](C)C(=O)NO)C2=O)cc1` (stereo in doubt; 5q), the results for the concentration for half-maximal inhibition (IC50) in series [1] and in series [4] were 3 nM and 6600 nM, respectively.
`C[C@H](C(=O)NO)N1CC[C@@](C)(c2ccccc2)C1=O`: the IC50 in series [1] was determined as 2200 nM. For the same molecule, the Ki is 108 nM in [2], 221 nM on Interstitial collagenase and 242 nM in [3].
Take `C[C@H](C(=O)NO)N1CC[C@@](C)(c2ccc(OCc3ccnc4ccccc34)cc2)C1=O`: the values for the IC50 in series [1] and in series [4] were 1.8 nM and 2250 nM, respectively.
`CC(C)Cc1ccc([C@]2(C)CCN([C@H](C)C(=O)NO)C2=O)cc1`: the 50% inhibitory concentration (IC50) in series [1] amounted to 1000 nM. In addition, the results for the Ki (in series [2]; on Interstitial collagenase; in [3]) were 701 nM, 4000 nM and 586 nM, respectively.
For the molecule `COc1cc(COc2ccc([C@]3(C)CCN([C@H](C)C(=O)NO)C3=O)cc2)cc(OC)c1`, the IC50 in series [1] is 7 nM. Moreover, the figures for the Ki (in [2]; on Interstitial collagenase; in series [3]) were greater than 3000 nM, greater than 5000 nM and greater than 2000 nM, respectively.
Consider `C[C@H](C(=O)NO)N1CC[C@@](C)(c2ccc(OCc3ccccc3[N+](=O)[O-])cc2)C1=O`, for which the IC50 in [1] worked out at 4 nM. The Ki was 35 nM in series [2], greater than 5000 nM at Interstitial collagenase and 66 nM in series [3].
Take `C[C@H](C(=O)NO)N1CC[C@@](C)(c2ccc(OC(C)(C)C)cc2)C1=O`: in series [1], the IC50 is greater than 10000 nM.
In series [1], `C[C@H](C(=O)NO)N1CC[C@@](C)(c2ccc(OCc3cccc([N+](=O)[O-])c3)cc2)C1=O` showed an IC50 of 6 nM. In addition, the Ki is 38 nM in series [2], greater than 5000 nM on Interstitial collagenase and 39 nM in series [3].
Taken in the same sequence, the figures for `C[C@H](C(=O)NO)N1CC[C@@](C)(c2ccc(OCc3cc(C(F)(F)F)cc(C(F)(F)F)c3)cc2)C1=O` were 2 nM, greater than 3000 nM, greater than 5000 nM and greater than 2000 nM.
Consider `COc1ccc([C@]2(C)CCN([C@H](C)C(=O)NO)C2=O)cc1`, for which the IC50 in series [1] stood at 887 nM. Also, the inhibitory constant (Ki) turned out to be 4.8 nM in [2], 92 nM at Interstitial collagenase and 9 nM in [3].
For `Cc1cncc(C)c1COc1ccc([C@]2(C)CCN([C@H](C)C(=O)NO)C2=O)cc1` (stereo in doubt; 5p), the IC50 in series [1] worked out at 16 nM; in series [4], 8100 nM.
In series [1], `C[C@H](C(=O)NO)N1CC[C@@](C)(c2ccc(OCc3ccccc3)cc2)C1=O` displayed an IC50 of 4 nM. The Ki in series [2] was 19 nM; at Interstitial collagenase it was greater than 5000 nM; in [3], 29 nM.
Regarding `Cc1cc(COc2ccc([C@]3(C)CCN([C@H](C)C(=O)NO)C3=O)cc2)c2ccccc2n1` (stereo in doubt) [listing 1 of 2 here], the AUC came out at 4430 ng·h/mL in the series with Canis familiaris [5] and 1810 ng·h/mL in the series on Rattus norvegicus [6]. The Tmax with Canis familiaris [7] and in the series with Rattus norvegicus [8] was 0.38 h each time. In the series on Rattus norvegicus [9], the CL (mL.min-1.kg-1) came out at 35. The T1/2 in the series on Canis familiaris [10] was found to be 7.1 h; in the series on Rattus norvegicus [11], 11.8 h.
In series [1], `C=CCOc1ccc([C@]2(C)CCN([C@H](C)C(=O)NO)C2=O)cc1` yielded an IC50 of 97 nM. In addition, the Ki in series [2] turned out to be 14 nM; at Interstitial collagenase it was 335 nM; in series [3], 11 nM.
`C[C@H](C(=O)NO)N1CC[C@@](C)(c2ccc(Oc3ccccc3)cc2)C1=O` registered an IC50 in [1] of 185 nM. Moreover, the Ki was less than 2.8 nM in series [2], 143 nM at Interstitial collagenase and less than 2.1 nM in series [3].
Regarding `C[C@H](C(=O)NO)N1CC[C@@](C)(c2ccc(OCc3ccncc3)cc2)C1=O`, the IC50 in [1] amounted to 21 nM; in series [4] it was 5900 nM.
In series [1], `Cc1cc(COc2ccc([C@]3(C)CCN([C@H](C)C(=O)NO)C3=O)cc2)c2ccccc2n1` (stereo in doubt; 5s) displayed an IC50 of 1 nM.
In series [1], `C[C@H](C(=O)NO)N1CC[C@@](C)(c2ccc(OCc3ccc([N+](=O)[O-])cc3)cc2)C1=O` had an IC50 of 6 nM. For the same molecule, the Ki in series [2] was 11 nM; on Interstitial collagenase, greater than 5000 nM; in series [3] it was 40 nM.
One may read the bioavailability as the share of a dose that reaches the circulation, judged against a reference dose that is usually intravenous. Broadly, the clearance is the volume of plasma or blood freed of the substance per unit of time. Lower therefore signals inefficient removal. For `Cc1cc(COc2ccc([C@]3(C)CCN([C@H](C)C(=O)NO)C3=O)cc2)c2ccccc2n1` (stereo in doubt) [listing 2 of 2 here], the bioavailability stood at 32% in [12] and 41% in series [15]. Besides, the Vd in series [13] stood at 2 L/kg; in series [19], 0.93 L/kg. The same molecule had a clearance in series [14] of 15.7 mL/min/kg. Besides, the inhibition constant (Ki) on Stromelysin-1 stood at 141 nM; at Matrilysin, 259 nM; in series [16], 4000 nM; in series [17], 1600 nM; in series [2] it was 2050 nM; on Interstitial collagenase it was 30000 nM. The Ki at Neutrophil collagenase turned out to be 257 nM; in [18], 0.56 nM; in [3], 10300 nM; in series [20] it was 15900 nM; on Collagenase 3, 1420 nM.
